Measured values published in ChEMBL document CHEMBL1146547, “Bulbinelonesides A-E, phenylanthraquinone glycosides from the roots of Bulbinella floribunda” (J Nat Prod, 2003).
Converted amounts (≈) assume the structure as drawn.

Legend:
[1] = Cytotoxicity against human HPC by MTT assay
How it was run: (§1)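 Cells were grown in DMEM with 10% heat-inactivated FBS and penicillin/streptomycin under humidified 5% CO2. HPC came from premolar pulp explants and were used at passages 5–10. Cells were trypsinized, seeded at 6 × 10^3 to 1.2 × 10^4, incubated 24 h, washed with PBS, then exposed to compound for 24 h. MTT (0.2 mg/mL, 4 h) was added, cells were lysed in DMSO, and A540 was read. LD50 was taken from the dose-response curve.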

HSC-2 = test: Cytotoxicity against human HSC2 cells by MTT assay; assay type: functional, cell-based; how it was run: as §1

Row | SMILES | IC50 [1] [mg/L] | IC50 (HSC-2) [mg/L]
1 | COc1cc(O)c(C(C)=O)c(O)c1-c1c(C)cc(O)c2c1C(=O)c1cccc(O)c1C2=O | 57 (≈ 131 µM) | 25 (≈ 57.6 µM)
2 | COc1cc(O[C@@H]2O[C@H](CO)[C@@H](O)[C@H](O)[C@H]2O)c(-c2c(C)cc(O)c3c2C(=O)c2cccc(O)c2C3=O)c(O)c1C(C)=O [BULBINELONESIDE A] | > 120 | 36 (≈ 60.3 µM)
3 | CC(=O)c1c(O)cc(O[C@@H]2OC[C@@H](O)[C@H](O)[C@H]2O)c(-c2c(C)cc(O)c3c2C(=O)c2cccc(O)c2C3=O)c1O [BULBINELONESIDE B] | > 120 | 56 (≈ 101 µM)
4 | CC(=O)c1c(O[C@@H]2OC[C@@H](O)[C@H](O)[C@H]2O)cc(O)c(-c2c(C)cc(O)c3c2C(=O)c2cccc(O)c2C3=O)c1O [BULBINELONESIDE C] | > 120 | > 120
5 | CC(=O)c1c(O[C@@H]2O[C@H](CO)[C@@H](O)[C@H](O)[C@H]2O)cc(O)c(-c2c(C)cc(O)c3c2C(=O)c2cccc(O)c2C3=O)c1O [BULBINELONESIDE D] | > 120 | > 120
6 | CC(=O)c1c(O[C@@H]2OC[C@@H](O)[C@H](O[C@@H]3O[C@H](CO)[C@@H](O)[C@H](O)[C@H]3O)[C@H]2O)cc(O)c(-c2c(C)cc(O)c3c2C(=O)c2cccc(O)c2C3=O)c1O [BULBINELONESIDE E] | > 120 | > 120
7 | COc1cc([C@@H]2c3cc4c(cc3[C@@H](O[C@@H]3O[C@@H]5CO[C@@H](C)O[C@H]5[C@H](O)[C@H]3O)[C@H]3COC(=O)[C@H]23)OCO4)cc(OC)c1O [ETOPOSIDE] | > 120 | 24 (≈ 40.8 µM)
8 | COc1cc(O)c(-c2c(C)cc(O)c3c2C(=O)c2cccc(O)c2C3=O)c(O)c1C(C)=O [KNIPHOLONE] | > 120 | 33 (≈ 76 µM)
